Test results reported in ChEMBL document CHEMBL1121796, “Bioactivation of the antitumor drugs 9-hydroxyellipticine and derivatives by a peroxidase-hydrogen peroxide system” (1981).

Key:
[1] = target: Myeloperoxidase (Homo sapiens) (UniProt P05164); test: The effect on oxygen consumed in the presence of MPO-H2O2.
[2] = target: Myeloperoxidase (Homo sapiens) (UniProt P05164); test: The effect on NADH oxidation in the presence of MPO-H2O2.
Mus musculus [3] = test: Increase in life span over control (10e5 cells) in mice after intraperitoneal treatment of the compound.; format: functional
Method in brief: (§1)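 DBA/2 mice were inoculated with 10⁵ L1210 leukemia cells and given a single intraperitoneal injection of drug. Survival was compared with untreated controls as increase in life span, ILS = [(T − C)/C] × 100. An antitumor effect was counted significant at ILS ≥ 25%.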

L1210 [4] = test: Compound was tested for its cytotoxic activity against murine leukemia L1210 cells in mice after intraperitoneal treatment, expressed as LD0 (highest nonlethal dose).; format: functional, Mus musculus
Method in brief: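 Highest nonlethal dose (LD0) found for each drug after a single intraperitoneal injection into DBA/2 or Swiss mice.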

L1210 [5] = test: Compound was tested for its antitumor activity against murine leukemia L1210 cells in vitro, expressed as ID50; format: functional; settings: Mus musculus, read-out: ID50 (the source's name)
Method in brief: (§2)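 L1210 murine leukemia cells were grown in culture with drug for 48 h. ID50 is the drug concentration that cuts the rate of cell multiplication by 50% compared with untreated controls.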

[6] = target: Myeloperoxidase (Homo sapiens) (UniProt P05164); test: The effect on oxygen uptake in the presence of MPO-H2O2 without the compound at pH 6.8
[7] = target: Myeloperoxidase (Homo sapiens) (UniProt P05164); test: The effect on oxygen uptake in the presence of MPO-H2O2 without the compound at pH 7.8
[8] = target: Myeloperoxidase (Homo sapiens) (UniProt P05164); test: The effect on NADH oxidation in the presence of MPO-H2O2 at pH 7.4
[9] = target: Myeloperoxidase (Homo sapiens) (UniProt P05164); test: The effect on NADH oxidation in the presence of MPO-H2O2 without compound at pH 7.8
[10] = target: Myeloperoxidase (Homo sapiens) (UniProt P05164); test: The effect on oxygen uptake in the presence of MPO-H2O2 at pH 7.4
[11] = target: Myeloperoxidase (Homo sapiens) (UniProt P05164); test: The effect on oxygen uptake in the presence of MPO-H2O2 at pH 7.8
[12] = target: Myeloperoxidase (Homo sapiens) (UniProt P05164); test: The effect on oxygen uptake in the presence of MPO-H2O2 at pH 8.3
[13] = target: Myeloperoxidase (Homo sapiens) (UniProt P05164); test: The effect on NADH oxidation in the presence of MPO-H2O2 without compound at pH 7.4
[14] = target: Myeloperoxidase (Homo sapiens) (UniProt P05164); test: The effect on NADH oxidation in the presence of MPO-H2O2 at pH 8.3
[15] = target: Myeloperoxidase (Homo sapiens) (UniProt P05164); test: The effect on NADH oxidation in the presence of MPO-H2O2 without the compound at pH 6.0
Mus musculus [16] = test: Increase in life span over controls (10e5 cells) in mice after intraperitoneal treatment of the compound.; format: functional; parameters: concentration or dose not given beside the values
Method in brief: as §1

[17] = target: Myeloperoxidase (Homo sapiens) (UniProt P05164); test: The effect on NADH oxidation in the presence of MPO-H2O2 without the compound
[18] = target: Myeloperoxidase (Homo sapiens) (UniProt P05164); test: The effect on oxygen uptake in the presence of MPO-H2O2 at pH 6.8
[19] = target: Myeloperoxidase (Homo sapiens) (UniProt P05164); test: The effect on oxygen uptake in the presence of MPO-H2O2 at pH 6.0
[20] = target: Myeloperoxidase (Homo sapiens) (UniProt P05164); test: The effect on NADH oxidation in the presence of MPO-H2O2 without the compound at pH 8.3
[21] = target: Myeloperoxidase (Homo sapiens) (UniProt P05164); test: The effect on NADH oxidation in the presence of MPO-H2O2 at pH 6.8
[22] = target: Myeloperoxidase (Homo sapiens) (UniProt P05164); test: The effect on NADH oxidation in the presence of MPO-H2O2.; remark: listed apart in the source
[23] = target: Myeloperoxidase (Homo sapiens) (UniProt P05164); test: The effect on oxygen uptake in the presence of MPO-H2O2 without the compound at pH 7.4
[24] = target: Myeloperoxidase (Homo sapiens) (UniProt P05164); test: The effect on oxygen uptake in the presence of MPO-H2O2 without the compound at pH 8.3
[25] = target: Myeloperoxidase (Homo sapiens) (UniProt P05164); test: The effect on NADH oxidation in the presence of MPO-H2O2 at pH 6.0
[26] = target: Myeloperoxidase (Homo sapiens) (UniProt P05164); test: The effect on NADH oxidation in the presence of MPO-H2O2 at pH 7.8
[27] = target: Myeloperoxidase (Homo sapiens) (UniProt P05164); test: The effect on oxygen uptake in the presence of MPO-H2O2 without the compound at pH 6.0
L1210 [28] = test: The compound is tested for its cytotoxic activity against murine leukemia L1210 cells in mice after intraperitoneal treatment, expressed as LD0 (highest nonlethal dose).; format: functional, Mus musculus
L1210 [29] = test: The compound is tested for its antitumor activity against murine leukemia L1210 cells in vitro, expressed as ID50; format: functional; settings: Mus musculus, read-out: ID50 (the source's name)
Method in brief: as §2

[30] = target: Myeloperoxidase (Homo sapiens) (UniProt P05164); test: he effect on oxygen consumed in the presence of MPO-H2O2.

Cc1c2c[n+](C)ccc2c(C)c2c1c1cc(O)ccc1n2C
Oxygen consumed [1]: 7.7 nM/min
NADH oxidized [2]: 16.15 nM/min
ILS (Mus musculus [3]): 78%
LD0 (L1210 [4]): 15 mg/kg
IC50 (L1210 [5]): 41 nM

Cc1c2ccncc2c(C)c2c1[nH]c1ccc(O)cc12
Oxygen uptake [6]: 0.28 nM/min
Oxygen uptake [7]: 0 nM/min
NADH oxidation [8]: 10.2 nM/min
NADH oxidation [9]: 0 nM/min
Oxygen uptake [10]: 0 nM/min
Oxygen uptake [11]: 0 nM/min
Oxygen uptake [12]: 0 nM/min
NADH oxidation [13]: 0 nM/min
NADH oxidation [14]: 6.5 nM/min
NADH oxidized [15]: 1.2 nM/min
ILS (Mus musculus [16]): 53%
NADH oxidation [17]: 0.5 nM/min
Oxygen uptake [18]: 0 nM/min
Oxygen uptake [19]: 0 nM/min
NADH oxidized [2]: 10.5 nM/min
NADH oxidation [20]: 0 nM/min
NADH oxidation [21]: 7.8 nM/min
Oxygen consumed [22]: 0 nM/min
Oxygen uptake [23]: 0 nM/min
Oxygen uptake [24]: 0 nM/min
NADH oxidation [25]: 5.5 nM/min
LD0 (L1210 [4]): 50 mg/kg
NADH oxidation [26]: 7.2 nM/min
Oxygen uptake [27]: 0.52 nM/min
IC50 (L1210 [5]): 15 nM

COc1ccc2[nH]c3c(C)c4ccncc4c(C)c3c2c1
Oxygen consumed [1]: 0 nM/min
ILS (Mus musculus [16]): 70%
NADH oxidized [2]: 0.22 nM/min
LD0 (L1210 [28]): 70 mg/kg
IC50 (L1210 [29]): 600 nM

Cc1c2ccncc2c(C)c2c1[nH]c1ccccc12 [ELLIPTECINE]
Oxygen consumed [1]: 0 nM/min
ILS (Mus musculus [16]): 68%
NADH oxidized [2]: 0 nM/min
LD0 (L1210 [4]): 50 mg/kg
IC50 (L1210 [5]): 990 nM

Cc1c2cc[n+](C)cc2c(C)c2c1[nH]c1ccccc12
Oxygen consumed [30]: 0 nM/min
ILS (Mus musculus [16]): 18%
NADH oxidized [2]: 0 nM/min
LD0 (L1210 [4]): 12.5 mg/kg
IC50 (L1210 [5]): 1680 nM

Cc1c2cc[n+](C)cc2c(C)c2c1[nH]c1ccc(O)cc12 [ELLIPTINIUM]
Oxygen consumed [1]: 0 nM/min
ILS (Mus musculus [16]): 62%
NADH oxidized [2]: 12.2 nM/min
LD0 (L1210 [4]): 5 mg/kg
IC50 (L1210 [5]): 50 nM
